Source: PubChem BioAssay (Broad Institute)
Compounds with a hit are over-represented: about 2.1% of the library has one in this group of screens.
ERp5 inh = inhibitors of ERp5-driven insulin aggregation, primary screen, biochemical, turbidity, absorbance 650 nm, single point. AID 651711, 2012. inhibition, % at 9.99 µM. Protein disulfide-isomerase A6 (Homo sapiens), Q15084. 90 min. 0.05% of 350,000 active;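 active = mean replicate inhibition above about 25%, with every replicate also reaching it, limit read from the data, passing the limit was not always enough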
Target sequence (Q15084 whole entry, looked up): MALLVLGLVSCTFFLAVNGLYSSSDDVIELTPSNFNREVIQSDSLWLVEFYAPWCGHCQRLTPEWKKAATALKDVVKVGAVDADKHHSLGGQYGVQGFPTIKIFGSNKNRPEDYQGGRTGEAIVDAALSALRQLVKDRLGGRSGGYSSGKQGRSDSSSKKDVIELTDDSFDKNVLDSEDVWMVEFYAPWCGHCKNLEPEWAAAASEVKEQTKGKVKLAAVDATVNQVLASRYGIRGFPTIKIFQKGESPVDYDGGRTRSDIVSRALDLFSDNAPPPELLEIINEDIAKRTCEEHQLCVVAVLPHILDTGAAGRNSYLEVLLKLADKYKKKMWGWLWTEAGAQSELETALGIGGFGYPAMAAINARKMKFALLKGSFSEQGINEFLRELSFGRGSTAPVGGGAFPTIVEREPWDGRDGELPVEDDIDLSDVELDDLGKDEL
MLL AF4-AF9 inh = inhibitors of AF4 peptide binding to AF9, primary screen, biochemical, AlphaScreen, biotin-AF4 peptide, FLAG-AF9, single point; inhibition, % at 10 µM; 0.47% of 350,000 active; AID 651704, 2012; Protein AF-9 (Homo sapiens), P42568;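 active = every replicate reaching a set inhibition limit, whatever the replicate mean, cut at about 25% in these data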;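 also: 0% = plate neutral control median and 100% = total signal loss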
FGF22 binding = binders of human FGF22 protein, primary screen, FGF22 synaptogenesis inhibitor project, biophysical, thermal shift, single point; recombinant FGF22 thermal shift, SYPRO orange fluorescence; percent of sucrose octasulfate shift, DMSO zero; 1.5% of 340,000 active; activity (Tm shift, normalised), % at 9.99 µM;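 active = mean Tm shift, scaled 0 neutral to 100 positive control, at about 1.3% or above, every replicate too, limit read from the data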
Target sequence (Q9HCT0 whole entry, looked up): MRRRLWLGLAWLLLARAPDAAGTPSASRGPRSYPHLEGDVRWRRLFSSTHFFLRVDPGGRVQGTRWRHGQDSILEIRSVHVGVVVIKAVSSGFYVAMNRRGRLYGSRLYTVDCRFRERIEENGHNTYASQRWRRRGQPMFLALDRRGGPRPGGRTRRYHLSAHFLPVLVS
PDI turbidity = inhibitors of human PDI, primary screen, biochemical, turbidity, single point, plate reader. 0.052% of 350,000 active. PDI insulin aggregation turbidity, A650, 90 min. inhibition, % at 10 µM. Protein disulfide-isomerase (Homo sapiens), P07237;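 active = mean inhibition across replicates of 30% or more, whatever share of single replicates reach that level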
FN deposition inh = inhibitors of fibronectin matrix deposition, primary screen, AH1F cells, Alexa488-fibronectin fluorescence, plate reader. AH1F fibroblasts, overnight. AID 743247, 2014. 0.086% of 350,000 active. inhibition, % at 12.6 µM;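 active = mean inhibition across replicates of 30% or more, regardless of how many single replicates reach that level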;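 also: positive control wells lacked labelled fibronectin entirely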
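Material: AH1F fibroblasts assembling fluorescent fibronectin matrix; amount: 10000 AH1F cells/well; medium: DMEM, 2% serum; reagent: Alexa488-fibronectin, 24 nM final in well; dosing: single compound dose, delivered by pin transfer; incubation: 1 h adhesion, overnight exposure; detection: fluorescence after three HBSS washes, excitation 485 nm, emission 525 nm; measure: fibronectin deposition inhibition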
ARNT TACC3 PPI = disruptors of ARNT/TACC3 protein interaction, primary screen, biochemical, AlphaScreen, single concentration; 0.66% of 390,000 active; AlphaScreen His-ARNT PAS-B/GST-TACC3 binding, luminescence; TACC3 fragment carries E629A point mutation; Transforming acidic coiled-coil-containing protein 3 (Homo sapiens), Q9Y6A5; inhibition, % at 9.99 µM;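 active = mean inhibition of replicates at least 50% and at least half of replicates each reaching 50%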;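 also: 0% = complete ARNT plus TACC3 wells and 100% = ARNT alone without TACC3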
Active calls of the source: *; . = no result given.

SMILES	ERp5 inh	MLL AF4-AF9 inh	FGF22 binding	PDI turbidity	FN deposition inh	ARNT TACC3 PPI
CCN1CCN(S(=O)(=O)c2ccc(Cl)c(C(=O)N(C)C3CCCCC3)c2)CC1	-3.0	25.7*	0.0	0.8	3.2	.
O=C(c1ccccn1)N1CCN(S(=O)(=O)c2ccc(F)cc2)CC1	0.2	0.4	0.6	-10.1	4.8	-4.2
Cc1nc(SCCOc2ccccc2)[nH]c(=O)c1Cc1ccccc1	2.8	-0.2	43.5*	-0.5	2.3	-1.8
Cc1ccccc1-c1ccc([C@H]2[C@H]3CN(S(=O)(=O)c4cn(C)cn4)CCCCN3[C@H]2CO)cc1	-0.5	0.1	-0.2	.	.	6.0
C[C@@H]1CN([C@@H](C)CO)C(=O)c2cc(NC(=O)Nc3cccc4ccccc34)ccc2O[C@@H](C)CCCCO[C@H]1CN(C)C(=O)Cc1ccccc1	1.2	-6.0	-0.2	.	.	26.5
OCCC1CN(Cc2nc(-c3ccccc3)cs2)CCN1Cc1ccc(F)cc1 (centres undefined)	1.8	0.5	43.3*	-2.8	2.1	0.5
C[C@H](CO)N1C[C@H](C)[C@H](CN(C)C(=O)Nc2ccc(F)cc2)Oc2ncc(C#C[C@@H](C)O)cc2C1=O	8.2	-3.1	-0.1	.	-13.3	-0.6
CCOc1ccc(/C=N/NC(=O)c2nnn(-c3nonc3N)c2-c2ccc(OCC)cc2)cc1	0.2	0.8	0.5	-0.4	3.4	-9.2
O=C(NCCN1CCOCC1)c1ccc(/C=C2\Sc3ccccc3N(Cc3ccccc3F)C2=O)cc1	3.5	7.5	-0.1	-6.3	21.6	2.5
Cc1ccc(/C=N/NC(=O)CNC(=O)c2cccc([N+](=O)[O-])c2C)o1	0.8	-0.6	43.3*	2.3	-3.3	1.2
CCCNC(=O)N(C)C[C@H]1Oc2ncc(-c3ccc(OC)cc3)cc2C(=O)N([C@@H](C)CO)C[C@H]1C	-8.3	0.0	-0.1	.	.	-9.7
Cc1nc(C(F)(F)F)c(C(=O)N/N=C(\N)c2ccccn2)s1	-1.1	-0.9	0.3	-2.9	2.1	62.3*
CC(C)(C)NC(=O)CCN(/N=C/c1ccncc1)C1=NS(=O)(=O)c2ccccc21	-3.3	2.4	-0.2	-2.7	0.7	63.0*
CC(CC(=O)N1CCN(c2ccc(C(F)(F)F)cn2)CC1)n1ccnc1 (centres undefined)	-4.0	0.8	43.1*	12.3	-3.6	-3.8
CC(C)NC(=O)N(C)C[C@@H]1OCCCC[C@@H](C)Oc2ccc(NS(=O)(=O)c3ccccc3)cc2C(=O)N([C@H](C)CO)C[C@H]1C	4.2	5.0	-0.3	.	.	-8.8
COc1ccc2c3c([nH]c2c1)[C@@H](CO)N(C(=O)CN(C)C)CC31CCN(Cc2ccccc2Cl)CC1	0.2	30.1*	-0.2	.	.	.
CO[C@H]1CN(C)C(=O)c2cc(NC(=O)C3CCCC3)ccc2OC[C@H](C)N(CCC(F)(F)F)C[C@H]1C	2.0	1.9	-0.3	.	0.1	-3.9
COc1cccc(C2c3[nH]c4ccccc4c3CCN2C(=O)c2ccccc2F)c1OC (centres undefined)	2.6	3.2	-0.2	-7.1	4.6	10.3
CCOc1cc(/C=C2/C(=O)N(c3ccccc3)N=C2C)ccc1OC(=O)c1ccco1	.	.	.	10.9	0.7	8.2
CCCc1cc2c(=O)c(-c3cscn3)c(C(=O)OCC)oc2cc1O	-86.4	-7.3	43.4*	-0.6	6.7	-3.5
O=C(C[C@@H]1CC[C@H]2[C@@H](COC[C@@H](O)CN2S(=O)(=O)c2ccc(F)cc2)O1)NCC1CCCCC1	0.2	30.8*	-0.4	.	-7.3	30.3
COC(=O)c1cccc(/C=N/NC(N)=S)c1O	1.1	-20.9	-0.2	9.0	-7.1	67.3*
COc1ccc(N2CCN(CCCNC(=O)C(=O)c3c[nH]c4ccccc34)CC2)cc1	3.5	21.7	0.0	0.0	.	48.0*
CC(=O)N1SC(N)=NC1c1ccccc1 (centres undefined)	.	.	.	3.6	-3.4	-5.8
O=C(Nc1ccc(F)cc1)N[C@H]1CC[C@@H](CCNS(=O)(=O)c2cccc(Cl)c2)O[C@@H]1CO	-0.5	3.3	0.0	.	-1.2	4.3
SMILES	ERp5 inh	MLL AF4-AF9 inh	FGF22 binding	PDI turbidity	FN deposition inh	ARNT TACC3 PPI
Cn1ccc(C(=O)N/N=C/c2c[nH]c3ccccc23)n1	1.5	9.5	-0.1	-4.2	7.4	.
Cc1ccc(NC(=O)C2CC2c2ccccc2)c([N+](=O)[O-])c1 (centres undefined)	-0.4	2.2	0.2	2.9	-16.3	45.6*
O=C(Nc1ccccc1)c1ccc2nc(-c3ccco3)c(-c3ccco3)nc2c1	.	.	.	1.5	0.2	47.1*
CNC[C@@H]1OCCCC[C@H](C)Oc2ccc(N(C)C)cc2C(=O)N([C@H](C)CO)C[C@@H]1C	-6.1	-1.0	-1.0	.	.	-9.6
O=C(O)c1cccc(N/N=C/C2=C(Cl)c3cc(Cl)ccc3SC2)c1	1.2	1.6	43.0*	13.8	4.3	-7.4
Cc1ccsc1/C=N/NC(=O)c1cccc(S(=O)(=O)Nc2ccccc2Cl)c1	9.7	4.3	0.1	-12.9	-1.3	-14.1
O=C(C[C@@H]1C[C@H]2c3cc(NS(=O)(=O)c4ccc(F)cc4)ccc3O[C@H]2[C@H](CO)O1)NC1CCCCC1	-4.0	2.7	0.1	.	.	0.1
Oc1ccccc1C=NCCN=Cc1ccccc1O	4.0	-3.5	-0.1	1.3	11.9	4.1
O=C(CSc1nnc(-c2ccccc2)n1-c1ccccc1)c1ccc[nH]1	.	.	.	-7.6	33.1*	-2.6
Cc1ccc2nc(C)cc(C(=O)OCC(=O)Nc3c(C)n(C)n(-c4ccccc4)c3=O)c2c1	0.9	-0.2	43.4*	-3.0	.	-2.4
CC(=O)c1ccc(N2CC(C)(C)C2=O)cc1	2.8	-1.9	43.0*	6.7	1.4	.
Cc1ccc(S(=O)(=O)N(C)C[C@@H]2OCCCC[C@@H](C)Oc3ccc(NS(=O)(=O)c4ccc(Cl)cc4)cc3C(=O)N([C@H](C)CO)C[C@@H]2C)cc1	1.9	-0.1	-0.4	.	11.5	-7.6
C[C@@H]1CN([C@@H](C)CO)S(=O)(=O)c2ccc(C#Cc3ccccc3F)cc2O[C@H]1CN(C)C(=O)Cc1cccnc1	0.4	-0.1	-0.8	.	16.0	1.5
Oc1c(Cl)cc(Cl)c2cccnc12	-2.3	-3.4	0.0	-7.4	0.8	.
COc1ccc(C(Nc2ccccn2)c2c(NC(=O)c3ccco3)sc(C)c2C)cc1 (centres undefined)	-3.7	7.6	43.7*	-4.4	6.1	2.0
COc1ccc(C)cc1S(=O)(=O)N(C)CC(=O)N1CCC(C(N)=O)CC1	2.3	-1.4	43.0*	0.0	-6.5	.
